Data set [1] can be described thus: Prodrug activation in DMF assessed as pseudo-first-order kinetics at 10 uM incubated for 720 mins in presence of 10 mM GSH by fluorescence spectroscopic analysis. The settings on record: 12 h.
Data set [2] can be described thus: Prodrug activation in human A549 cells assessed as increase in fluorescence at 10 uM after 8 hrs in presence of GSH by confocal laser scanning microscopic method. The format is cell-based. The settings on record: a549, 8 h. An outline of the steps:
(§1)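 Cells (10^5 per confocal dish) were seeded in DMEM overnight at 37 °C, 5% CO2. They were pretreated with 5 mM GSH in DMEM, or medium alone, for 2 h, then washed. Compound at 10 μM was added for 8 h. Intracellular fluorescence was read by confocal microscopy (excitation 633 nm) or by flow cytometry under the same conditions.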

Another data set relates to A549. The data set is described as follows: Induction of ROS generation in human A549 cells at 10 uM incubated for 12 hrs irradiated with 20 mW cm^-2 light in presence of vitamin C by DCFH-DA staining based confocal laser scanning microscopic method. It is filed as functional, cell-based. The procedure, abridged: (§2)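 Cells were seeded in confocal dishes overnight. Pretreatment was GSH 5 mM in DMEM for 2 h, or vitamin C 100 μM for 1 h, before compound at 10 μM for 12 h. DCFH-DA was added for 1 h, then 5 PBS washes and transfer to serum-free, phenol red-free DMEM. Cells were irradiated at 670 nm, 20 mW·cm⁻², for 3 min. Confocal imaging used λex 488 nm for DCF and 633 nm for the photosensitizer.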

Data set [3] can be described thus: Prodrug activation in human HeLa cells assessed as increase in fluorescence at 10 uM after 8 hrs by flow cytometric analysis. The format is cell-based. The procedure, abridged:
as §1
In general terms: Flow cytometry measures light scatter and fluorescence of single cells or particles in a stream.

The nature of data set [4]: Drug localization in mitochondria of human A549 cells assessed as GSH mediated cleavage at 10 uM after 12 hrs by Mito-Tracker Green dye based confocal laser scanning microscopic method. The settings on record: a549, 12 h. It is filed as ADME. An outline of the steps:
(§3)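 Cells were seeded in confocal dishes overnight, then given compound at 10 μM for 12 h. Staining was DAPI for 20 min, or Lyso-Tracker Red or Mito-Tracker Green for 60 min, followed by 5 PBS washes. Images were taken by confocal microscopy with excitation/detection of 405/425-475 nm (DAPI), 543/550-620 nm (Lyso) and 488/510-570 nm (Mito). Colocalization was judged from line intensity profiles.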

Data set [5] can be described thus: Photoactivity of compound in PBS with 0.05% Tween 80 assessed as singlet oxygen generation at 10 uM irradiated with 20 mW cm^-2 light in presence on GSH by DMA based fluorescence assay.
A short description of data set [6]: Drug uptake in tumour of Kunming mouse implanted with H22 cells at 2 mg/kg, iv and measured up to 24 hrs by FMT assay. It is filed as ADME, organism-based, Neoplasm. The settings on record: in vivo. An outline of the steps: (§4)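 Mice carried subcutaneous back tumours from H22 cells (10^7 cells/mL, 100 μL), used at about 50 mm³. They received a single tail-vein injection of 2 mg/kg (200 μL), with saline as control, 3 mice per group. Whole-body fluorescence molecular tomography was taken at 0, 2, 6, 12 and 24 h. At 24 h, tumour, heart, liver, spleen, lung and kidney were imaged ex vivo.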

A short description of data set [7]: Prodrug activation in HELF cells assessed as increase in fluorescence at 10 uM after 8 hrs in presence of GSH by confocal laser scanning microscopic method. Particulars: human, primary lung fibroblast. The format is cell-based. The procedure, abridged: as §1
Data set [8] is described as follows: Photoactivity of compound in DMF assessed as singlet oxygen generation at 10 uM irradiated with 20 mW cm^-2 light by DMA based fluorescence assay. It is filed as functional.
Data set [9] is described as follows: Drug localization in lysosome of human A549 cells assessed as GSH mediated cleavage at 10 uM after 12 hrs by Lyso-Tracker Red dye based confocal laser scanning microscopic method. It is filed as ADME, subcellular. Particulars: a549, 12 h. The procedure, abridged:
as §3

Data set [10] can be described thus: Prodrug activation in mouse H22 cells assessed as increase in fluorescence at 10 uM after 8 hrs in presence of GSH by confocal laser scanning microscopic method. It is filed as cell-based. Particulars: h22, 8 h. An outline of the steps: as §1
The subject of data set [11] is H22. Briefly: Photodynamic antitumor activity against mouse H22 cells implanted in Kunming mouse assessed as reduction in tumour volume at 2 mg/kg, iv administered at […] post-implantation followed by irradiated with 100 mW/cm2 […] and measured up to 15 days. It is filed as functional, organism-based. Particulars: time 15.0 day. An outline of the steps: (§5)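 Mice carried subcutaneous H22 tumours of about 50 mm³ and were randomised into 5 groups of 5. They received saline or compound at 2 mg/kg (100 μL) i.v. on days 1, 4 and 7. Light groups were irradiated at 670 nm, 100 mW/cm², 12 h after each dose. Tumour volume and body weight were recorded daily for 15 days. Tumours were then excised and weighed, fixed in 4% paraformaldehyde, paraffin-embedded and H&E stained. Apoptotic and necrotic areas were scored microscopically.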

In data set [12] the test system is H22. The data set is described as follows: Photodynamic antitumor activity against mouse H22 cells implanted in Kunming mouse assessed as reduction in tumour size at 2 mg/kg, iv administered at […] post-implantation followed by irradiated with 100 mW/cm2 […] and measured up to 15 days. The settings on record: time 15.0 day. The format is functional, organism-based. An outline of the steps: as §5

A short description of data set [13]: Prodrug activation in human HeLa cells assessed as increase in fluorescence at 10 uM after 8 hrs in presence of GSH by confocal laser scanning microscopic method. The format is cell-based. The procedure, abridged: as §1
Data set [14] in a line: Drug localization in nucleus of human A549 cells assessed as GSH mediated cleavage at 10 uM after 12 hrs by DAPI dye based confocal laser scanning microscopic method. It is filed as ADME, subcellular. The settings on record: a549, 12 h. The procedure, abridged:
as §3

In a further data set the test system is Primary lung fibroblast. The data set is described as follows: Induction of ROS generation in human HELF cells at 10 uM incubated for 12 hrs irradiated with 20 mW cm^-2 light in presence of vitamin C by DCFH-DA staining based confocal laser scanning microscopic method. The format is functional, cell-based. An outline of the steps:
as §2

A short description of data set [15]: Prodrug activation in DMF at 10 uM incubated for 720 mins in presence of 2 uM GSH by fluorescence spectroscopic analysis. The settings on record: 12 h.
The nature of data set [16]: Prodrug activation in DMF at 10 uM incubated for 720 mins in presence of 10 mM GSH by fluorescence spectroscopic analysis. Particulars: 12 h.
Data set [17] in a line: Drug uptake in Kunming mouse implanted with H22 cells at 2 mg/kg, iv and measured up to 24 hrs by FMT assay. The format is ADME, organism-based. The settings on record: in vivo. An outline of the steps: as §4

Activity calls are given as the source filed them. The rule behind the calls is not given here.

On to `COCCOCCOCCOc1ccc(/C=C/C2=[N+]3C(=C(c4ccc(OCc5cn(CCSSCCn6cc(COc7ccc(C8=C9C(C)=CC(/C=C/c%10ccc(N(C)C)cc%10)=[N+]9[B-](F)(F)n9c(/C=C/c%10ccc(N(C)C)cc%10)cc(C)c98)cc7)nn6)nn5)cc4)c4c(C)c(I)c(/C=C/c5ccc(OCCOCCOCCOC)cc5)n4[B-]3(F)F)C(C)=C2I)cc1`, for which the K in data set [1] is 5.8 10^-3/min. In addition, the Drug metabolism result in [2] is reported as “Metabolite_Detected”; in data set [3] it was “Metabolite_Detected”; in [5], “Metabolite detected”; in data set [7] it was “Metabolite_Detected”; in data set [8], “Metabolite not detected”; in [10] it was “Metabolite_Detected”. For the same compound, the Drug metabolism result in data set [13] is on record as “Metabolite_Detected”. Moreover, the result in the data set with A549 and in the data set on Primary lung fibroblast was inactive. Besides, the Drug uptake entry in data set [4] is on record as “Active”; in data set [6], “Active”; in data set [9] it was “Active”; in data set [14], “Not Active”. The result in the data set with H22 [11] and in the data set on H22 [12] was Active.

For the compound `COCCOCCOCCOc1ccc(/C=C/C2=[N+]3C(=C(c4ccc(OCc5cn(CCCCCCn6cc(COc7ccc(C8=C9C(C)=CC(/C=C/c%10ccc(N(C)C)cc%10)=[N+]9[B-](F)(F)n9c(/C=C/c%10ccc(N(C)C)cc%10)cc(C)c98)cc7)nn6)nn5)cc4)c4c(C)c(I)c(/C=C/c5ccc(OCCOCCOCCOC)cc5)n4[B-]3(F)F)C(C)=C2I)cc1`, the Drug metabolism entry in [2] was “Metabolite_Notdetected”; in data set [3], “Metabolite_Notdetected”; in [15] it was “Metabolite_Notdetected”; in data set [5], “Metabolite not detected”; in [7], “Metabolite_Notdetected”; in data set [8], “Metabolite not detected”. Besides, the Drug metabolism entry in data set [10], in data set [13] and in data set [16] was “Metabolite_Notdetected” in each case. For the same compound, the result in the data set with A549 and in the data set with Primary lung fibroblast was inactive. In addition, the Drug uptake entry in data set [6] and in data set [17] was “Active” in each case. The outcome in the data set with H22 [11] and with H22 [12] was Active.

(Values after ChEMBL document CHEMBL4680231, “A glutathione-responsive photosensitizer with fluorescence resonance energy transfer characteristics for imaging-guided targeting photodynamic therapy” (Eur J Med Chem, 2020).)
